Compound activity deposited in PubChem by The Scripps Research Institute Molecular Screening Center.
M5 PAM = human M5 muscarinic receptor positive allosteric modulators, primary screen, CHO-K1 cells, Fluo-8 calcium fluorescence; Muscarinic acetylcholine receptor M5 (Homo sapiens), P08912; CHO-K1 hM5, ACh EC20 PAM; 0% = ACh EC20, 100% = ACh EC100; activation, % at 3 µM; 360,000 tested, 0.3% active;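 active = activation above the run cutoff, the mean activation of all test compounds plus 3 SD, cut at about 18% in these data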
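system = human M5 receptor in CHO-K1 cells | reagent = EC20 acetylcholine as agonist stimulus | compound dosing = single-point, 3 µM nominal | incubation = Fluo-8 loading 80 min at 37 °C plus 30 min room temperature | detection = Fluo-8 calcium dye fluorescence, kinetic read | benchmarks = low control EC20 acetylcholine (0%), high control EC100 acetylcholine (100%)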
M4 ag = human M4 muscarinic receptor agonists, primary screen, CHO-K1 cells, Fluo-8 calcium fluorescence. CHO-K1 hM4/Gqi5; vehicle 0%, full acetylcholine response 100%. AID 624127, 2012. 360,000 tested, 0.14% active. activation, % at 3 µM;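 active = activation above the run mean over all test wells plus 3 SD, cut at about 32% in these data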;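 also: peak over basal fluorescence ratio per well then scaled between controls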
Target sequence (P08173 whole entry, looked up): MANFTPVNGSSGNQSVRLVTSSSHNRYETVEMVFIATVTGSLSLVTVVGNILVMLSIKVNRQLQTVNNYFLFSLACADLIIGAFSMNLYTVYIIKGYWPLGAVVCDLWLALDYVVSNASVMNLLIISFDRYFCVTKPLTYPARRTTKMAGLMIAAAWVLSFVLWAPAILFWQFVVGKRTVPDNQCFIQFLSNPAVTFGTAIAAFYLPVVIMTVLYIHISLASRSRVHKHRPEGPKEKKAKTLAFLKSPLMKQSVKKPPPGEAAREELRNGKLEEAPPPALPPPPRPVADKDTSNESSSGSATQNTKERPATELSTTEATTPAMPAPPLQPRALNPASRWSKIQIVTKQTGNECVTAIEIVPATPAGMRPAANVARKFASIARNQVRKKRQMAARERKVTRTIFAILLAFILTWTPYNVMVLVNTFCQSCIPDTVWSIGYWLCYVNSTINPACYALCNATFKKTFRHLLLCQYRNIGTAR
M4 antag = human M4 muscarinic receptor antagonists, primary screen, CHO cells, Fluo-8 calcium fluorescence; inhibition, % at 3 µM; Muscarinic acetylcholine receptor M4 (Homo sapiens), P08173; CHO-hM4 cells, ACh EC80; AID 624125, 2012; 360,000 tested, 0.73% active;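 active = inhibition above its plate's cutoff, the mean inhibition of sample wells plus 3 SD, cut at about 27% in these data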
CHRM5 agonist = human M5 muscarinic receptor agonists, primary screen, CHO-K1 cells, Fluo-8 calcium fluorescence; CHO-K1 hM5 cells; 0% DMSO wells, 100% maximal acetylcholine response; activation, % at 3 µM; Muscarinic acetylcholine receptor M5 (Homo sapiens), P08912; 360,000 tested, 0.19% active;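 active = activation above the run's mean over test compounds plus 3 SD, cut at about 23% in these data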;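 also: signal is peak over basal fluorescence ratio across the kinetic read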
M4 PAM = human M4 muscarinic receptor positive allosteric modulators, primary screen, CHO-K1 cells, Fluo-8 calcium fluorescence. Muscarinic acetylcholine receptor M4 (Homo sapiens), P08173. CHO-K1 hM4/Gqi5, ACh EC20; 0% = ACh EC20, 100% = maximal ACh. activation, % at 3 µM. 360,000 tested, 0.4% active. AID 624126, 2012;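 active = activation above its plate's cutoff, the mean activation of sample wells plus 3 SD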
M5 antag = human M5 muscarinic receptor antagonists, primary screen, CHO cells, Fluo-8 calcium fluorescence. Muscarinic acetylcholine receptor M5 (Homo sapiens), P08912. CHO-hM5 cells, ACh EC80. inhibition, % at 3 µM. 360,000 tested, 0.59% active;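 active = inhibition above a per-plate cutoff, the mean of that plate's test compounds plus 3 SD, cut at about 27% in these data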
Of the large screens only hits and unclear results are named; the others gave an inactive call. Shown are actives, neighbours in structure and some others; about 1.9% of the full set was active somewhere.

COc1c(O)cc2c(c1O)C1OC(CO)C(O)C(O)C1OC2=O (stereo unspecified)	CHRM5 agonist 46
Cc1ccc(NC(=O)CSc2nnc(NC(=O)c3ccco3)s2)cc1	none
O=C(Nc1ccc(-n2ccc(C(F)(F)F)n2)cc1)Nc1cccc(Cl)c1	M4 antag 27.2, M5 antag 38.2
C[C@@H]1CN([C@H](C)CO)C(=O)CCCn2cc(nn2)CO[C@H]1CN(C)S(=O)(=O)c1ccc(Oc2ccccc2)cc1	none
CC(CCc1ccc(O)cc1)N1CCC(Oc2ccc(C(=O)N3CCCC3)cc2)CC1 (stereo unspecified)	none
CC(=O)N1CCN(Cc2nc3cc(NC(=O)c4ccccc4)ccc3n2C)CC1	none
COc1ccc(C2=NS(=O)(=O)N(C)C(C(=O)N3CCOCC3)=C2)cc1	none
COc1cc(C(=O)NCC(c2ccco2)N2CCCC2)ccc1OCc1ccc(Cl)cc1Cl (stereo unspecified)	M4 antag 52
Cc1ccccc1OCC(O)CN(Cc1ccccc1O)C1CCCCC1 (stereo unspecified)	none
O=c1[nH]c(C2CCN(S(=O)(=O)c3ccc([N+](=O)[O-])cc3)CC2)nc2c1nnn2Cc1ccccc1	none
COc1cccc(C(C(=O)NC2CCCC2)N(C(=O)c2ccco2)C2CC2)c1OC (stereo unspecified)	none
COc1ccc(CNC(=O)CSc2nn3c(=O)c(C(C)(C)C)nnc3s2)cc1OC	none
Cc1ccc(S(=O)(=O)N(C)CC(=O)N(C)Cc2cccs2)cc1	none
CC(=O)c1ccc(NS(=O)(=O)c2cccc(C(=O)Nc3ccccc3C(=O)O)c2)cc1	M4 PAM 13.8
O=C(c1ccc([N+](=O)[O-])cc1)N(Cc1ccc(Cl)cc1)N1C(=O)CCCC1=O	none
CN(C)CCCOC(=O)C1c2ccccc2Oc2ccccc21	M4 antag 95, M5 antag 97
O=c1ccc(-c2n[nH]c(=S)n2-c2ccc(F)c(Cl)c2)n[nH]1	none
CCn1c(=O)n(CCc2ccccc2)c(=O)c2c3c(sc21)CCCC3	none
CCOC(=O)c1ccc(NC(=S)NCC(O)c2ccccc2)cc1 (stereo unspecified)	M5 antag 38
O=C(Nc1ccc(Cl)cc1)C(Cl)C(=O)c1ccccc1 (stereo unspecified)	M4 antag 26
Cc1ccc(Sc2c([N+](=O)[O-])c(C)nn2C)cc1	M4 antag 62.9, M5 antag 27.8
Cc1ccc2c(c1)cc1c(=O)n(CC(=O)N(C)c3ccccc3)nc(C)n12	M4 PAM 15.7
COc1cccc(CNC(=O)CCN2C(=O)[C@@H]3Cc4ccccc4CN3C2=O)c1	M4 PAM 20
COc1cccc(OC2(C)CCN(Cc3ccc(-c4ccccn4)cc3)C2)c1 (stereo unspecified)	none
C[C@@H]1CCCCO[C@H](CN(C)C(=O)C2CCCCC2)[C@@H](C)CN([C@H](C)CO)C(=O)c2cc(N(C)C)ccc2O1	none
Cc1cc(N2CCOCC2)ccc1/C=C\[N+](=O)[O-]	M5 antag 31
COc1ccccc1CNc1nc(NCc2ccccc2)nc2ccsc12	M4 ag 75, M4 antag 92, CHRM5 agonist 36, M5 antag 76
CN(CC1CCCN(CCc2ccc(Cl)cc2)C1)C(=O)c1ccco1 (stereo unspecified)	none
OCC1CCCN(c2nc(CN3CCCCC3)nc3scc(-c4ccccc4)c23)C1 (stereo unspecified)	none
Cc1cc(NC(=O)c2ccc(F)c(S(=O)(=O)N3CCCCC3)c2)no1	M4 antag 51
Cc1ccc2[nH]c(=O)c3cc(C(=O)NCCC(C)C)sc3c2c1	none
COC(=O)C(Cc1ccccc1)NC(=O)C12CC3CC(CC(C3)C1)C2 (stereo unspecified)	M4 PAM 22
